Measurements published in ChEMBL document CHEMBL5143722, “Antimicrobial Peptides against Multidrug-Resistant Pseudomonas aeruginosa Biofilm from Cystic Fibrosis Patients” (J Med Chem, 2022).
Calls of active or inactive are those of the source. No cut-off for these calls is given here.

How the values were obtained:
Pseudomonas aeruginosa [1] = assay: Induction of biofilm degradation of Pseudomonas aeruginosa clinical isolate 99 at 50 uM incubated for 1 hr by crystal violet staining analysis relative to control; type: functional
Outline: (§1)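 Bacteria at 1 × 10^6 CFU/mL in BM2 grown static at 37 °C for 24 h to form biofilm. Wells rinsed of unattached cells, then exposed for 1 h to serial peptide dilutions (1.56–50 μM). Washed, stained with 0.1% crystal violet, A590 read. Biomass given as % of untreated biofilm; no-bacteria wells as blanks. At least three biological repeats.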

Pseudomonas aeruginosa [2] = assay: Induction of biofilm degradation of Pseudomonas aeruginosa clinical isolate 59 at <12.5 uM incubated for 1 hr by crystal violet staining analysis; type: functional; outline: as §1
Pseudomonas aeruginosa [3] = assay: Antibiofilm activity against Pseudomonas aeruginosa clinical isolate 24 assessed as inhibition of biofilm formation at sub-inhibitory concentration incubated for 24 hrs by crystal violet staining based microtiter plate method; type: functional, organism-based
Outline: (§2)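 Washed overnight cultures in BM2 medium at 1 × 10^6 CFU/mL with 2-fold serial peptide dilutions in a U-bottom 96-well plate. Incubated 24 h at 37 °C without agitation. Unattached cells washed off, then 0.1% crystal violet stain read at 590 nm. No-bacteria blanks. Biomass expressed as % of untreated biofilm. At least three biological repeats.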

Pseudomonas aeruginosa [4] = assay: Induction of biofilm degradation of Pseudomonas aeruginosa clinical isolate 24 incubated for 1 hr by crystal violet staining analysis relative to control; type: functional; details: dose 50.0 µM; outline: as §1
Pseudomonas aeruginosa [5] = assay: Induction of biofilm degradation of Pseudomonas aeruginosa clinical isolate 52 at 50 uM incubated for 1 hr by crystal violet staining analysis relative to control; type: functional; outline: as §1
Pseudomonas aeruginosa [6] = assay: Induction of biofilm degradation of Pseudomonas aeruginosa clinical isolate 238 at 50 uM incubated for 1 hr by crystal violet staining analysis relative to control; type: functional; outline: as §1
Pseudomonas aeruginosa [7] = assay: Induction of biofilm degradation of Pseudomonas aeruginosa clinical isolate 40 at 50 uM incubated for 1 hr by crystal violet staining analysis relative to control; type: functional; outline: as §1
Pseudomonas aeruginosa [8] = assay: Antibiofilm activity against Pseudomonas aeruginosa clinical isolate 995 assessed as inhibition of biofilm formation at MIC incubated for 24 hrs by crystal violet staining based microtiter plate method; type: functional, organism-based; outline: as §2
Pseudomonas aeruginosa [9] = assay: Antibiofilm activity against Pseudomonas aeruginosa clinical isolate 99 assessed as inhibition of biofilm formation at sub-inhibitory concentration incubated for 24 hrs by crystal violet staining based microtiter plate method; type: functional, organism-based; outline: as §2
Pseudomonas aeruginosa [10] = assay: Antibiofilm activity against Pseudomonas aeruginosa clinical isolate 25 assessed as inhibition of biofilm formation at sub-inhibitory concentration incubated for 24 hrs by crystal violet staining based microtiter plate method; type: functional, organism-based; outline: as §2
Pseudomonas aeruginosa [11] = assay: Antibiofilm activity against Pseudomonas aeruginosa clinical isolate 72 assessed as inhibition of biofilm formation at sub-inhibitory concentration incubated for 24 hrs by crystal violet staining based microtiter plate method; type: functional, organism-based; outline: as §2
Pseudomonas aeruginosa [12] = assay: Induction of biofilm degradation of Pseudomonas aeruginosa clinical isolate 172 at 50 uM incubated for 1 hr by crystal violet staining analysis relative to control; type: functional; outline: as §1
Pseudomonas aeruginosa [13] = assay: Induction of biofilm degradation of Pseudomonas aeruginosa clinical isolate 251 at 50 uM incubated for 1 hr by crystal violet staining analysis; type: functional; outline: as §1
Pseudomonas aeruginosa [14] = assay: Induction of biofilm degradation of Pseudomonas aeruginosa clinical isolate 629 at 50 uM incubated for 1 hr by crystal violet staining analysis relative to control; type: functional; outline: as §1
Pseudomonas aeruginosa [15] = assay: Induction of biofilm degradation of Pseudomonas aeruginosa clinical isolate 71 at 50 uM incubated for 1 hr by crystal violet staining analysis relative to control; type: functional; outline: as §1
Pseudomonas aeruginosa [16] = assay: Induction of biofilm degradation of Pseudomonas aeruginosa clinical isolate 72 at 50 uM incubated for 1 hr by crystal violet staining analysis relative to control; type: functional; outline: as §1
Pseudomonas aeruginosa [17] = assay: Inhibition of biofilm formation of Pseudomonas aeruginosa clinical isolate 24 derived from cystic fibrosis patient sputum at 0.78 to 25 uM by crystal violet based staining analysis; type: functional, organism-based; details: dose 0.78-25 µM
Outline: (§3)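 CF patient sputum diluted 10-fold with BM2, bacteria added with serial peptide dilutions starting from the highest MIC per isolate. Inoculum suspension 1 × 10^6 CFU/mL. Incubated 24 h at 37 °C without agitation. Unattached cells washed away, then 0.1% crystal violet staining and A590. Biomass given as % of untreated, with no-bacteria blanks.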

Pseudomonas aeruginosa [18] = assay: Inhibition of biofilm formation of Pseudomonas aeruginosa PAO1 in patient derived CF-sputum at 0.09 to 3.12 uM by crystal violet based staining analysis; type: functional, organism-based; details: dose 0.09-3.12 µM; outline: as §3
Pseudomonas aeruginosa [19] = assay: Induction of biofilm degradation of Pseudomonas aeruginosa clinical isolate 24 at sub MIC concentration incubated for 1 hr by crystal violet staining analysis; type: functional; outline: as §1
Pseudomonas aeruginosa [20] = assay: Inhibition of biofilm formation of Pseudomonas aeruginosa clinical isolate 82 derived from cystic fibrosis patient sputum at 0.09 to 3.12 uM by crystal violet based staining analysis; type: functional, organism-based; details: dose 0.09-3.12 µM; outline: as §3
Pseudomonas aeruginosa [21] = assay: Induction of biofilm degradation of Pseudomonas aeruginosa clinical isolate 53 at sub MIC concentration incubated for 1 hr by crystal violet staining analysis; type: functional; outline: as §1
Pseudomonas aeruginosa [22] = assay: Antibiofilm activity against Pseudomonas aeruginosa clinical isolate 53 assessed as inhibition of biofilm formation at sub-inhibitory concentration incubated for 24 hrs by crystal violet staining based microtiter plate method; type: functional, organism-based; outline: as §2
Pseudomonas aeruginosa [23] = assay: Induction of biofilm degradation of Pseudomonas aeruginosa clinical isolate 25 at 50 uM incubated for 1 hr by crystal violet staining analysis relative to control; type: functional; outline: as §1
Pseudomonas aeruginosa [24] = assay: Antibiofilm activity against Pseudomonas aeruginosa clinical isolate 46 assessed as inhibition of biofilm formation at sub-inhibitory concentration incubated for 24 hrs by crystal violet staining based microtiter plate method; type: functional, organism-based; outline: as §2
Pseudomonas aeruginosa [25] = assay: Antibiofilm activity against Pseudomonas aeruginosa clinical isolate 99 assessed as inhibition of biofilm formation at MIC incubated for 24 hrs by crystal violet staining based microtiter plate method; type: functional, organism-based; outline: as §2
Pseudomonas aeruginosa [26] = assay: Antibiofilm activity against Pseudomonas aeruginosa clinical isolate 71 assessed as inhibition of biofilm formation at sub-inhibitory concentration incubated for 24 hrs by crystal violet staining based microtiter plate method; type: functional, organism-based; outline: as §2
Pseudomonas aeruginosa [27] = assay: Induction of biofilm degradation of Pseudomonas aeruginosa clinical isolate 29 at 50 uM incubated for 1 hr by crystal violet staining analysis relative to control; type: functional; outline: as §1
Pseudomonas aeruginosa [28] = assay: Inhibition of biofilm formation of Pseudomonas aeruginosa clinical isolate 24 derived from cystic fibrosis patient sputum at 0.09 to 3.12 uM by crystal violet based staining analysis; type: functional, organism-based; details: dose 0.09-3.12 µM; outline: as §3
Pseudomonas aeruginosa [29] = assay: Induction of biofilm degradation of Pseudomonas aeruginosa clinical isolate 995 at 50 uM incubated for 1 hr by crystal violet staining analysis relative to control; type: functional; outline: as §1
Pseudomonas aeruginosa [30] = assay: Induction of biofilm degradation of Pseudomonas aeruginosa clinical isolate 40 at sub MIC concentration incubated for 1 hr by crystal violet staining analysis; type: functional; outline: as §1
Pseudomonas aeruginosa [31] = assay: Induction of biofilm degradation of Pseudomonas aeruginosa clinical isolate 46 at 50 uM incubated for 1 hr by crystal violet staining analysis relative to control; type: functional; outline: as §1
Pseudomonas aeruginosa [32] = assay: Antibiofilm activity against Pseudomonas aeruginosa clinical isolate 629 assessed as inhibition of biofilm formation at sub-inhibitory concentration incubated for 24 hrs by crystal violet staining based microtiter plate method; type: functional, organism-based; outline: as §2
Pseudomonas aeruginosa [33] = assay: Induction of biofilm degradation of Pseudomonas aeruginosa clinical isolate 82 at 50 uM incubated for 1 hr by crystal violet staining analysis relative to control; type: functional; outline: as §1
Pseudomonas aeruginosa [34] = assay: Induction of biofilm degradation of Pseudomonas aeruginosa PAO1 at 50 uM incubated for 1 hr by crystal violet staining analysis relative to control; type: functional; outline: as §1
Pseudomonas aeruginosa [35] = assay: Induction of biofilm degradation of Pseudomonas aeruginosa clinical isolate 53 at 50 uM incubated for 1 hr by crystal violet staining analysis relative to control; type: functional; outline: as §1

CC[C@H](C)[C@H](NC(=O)[C@H](CCCCN)NC(=O)[C@H](CCC(=O)O)NC(=O)[C@H](CCCCN)NC(=O)[C@H](CO)NC(=O)[C@H](CCCCN)NC(=O)[C@H](CCCNC(=N)N)NC(=O)[C@H](Cc1ccccc1)NC(=O)[C@H](Cc1ccccc1)NC(=O)[C@H](CC(=O)O)NC(=O)CNC(=O)[C@H](CC(C)C)NC(=O)[C@@H](N)CC(C)C)C(=O)NCC(=O)N[C@@H](CCCCN)C(=O)N[C@@H](CCC(=O)O)C(=O)N[C@@H](Cc1ccccc1)C(=O)N[C@@H](CCCCN)C(=O)N[C@@H](CCCNC(=N)N)C(=O)N[C@H](C(=O)N[C@H](C(=O)N[C@@H](CCC(N)=O)C(=O)N[C@@H](CCCNC(=N)N)C(=O)N[C@H](C(=O)N[C@@H](CCCCN)C(=O)N[C@@H](CC(=O)O)C(=O)N[C@@H](Cc1ccccc1)C(=O)N[C@@H](CC(C)C)C(=O)N[C@@H](CCCNC(=N)N)C(=O)N[C@@H](CC(N)=O)C(=O)N[C@@H](CC(C)C)C(=O)N[C@H](C(=O)N1CCC[C@H]1C(=O)N[C@@H](CCCNC(=N)N)C(=O)N[C@H](C(=O)N[C@@H](CCC(=O)O)C(=O)N[C@@H](CO)C(N)=O)[C@@H](C)O)C(C)C)[C@@H](C)CC)C(C)C)[C@@H](C)CC
Activity (Pseudomonas aeruginosa [1]): 60%
Activity (Pseudomonas aeruginosa [2]): Active
inhibition (Pseudomonas aeruginosa [3]): Active
Activity (Pseudomonas aeruginosa [4]): 60%
Activity (Pseudomonas aeruginosa [5]): 60%
Activity (Pseudomonas aeruginosa [6]): 60%
Activity (Pseudomonas aeruginosa [7]): 60%
inhibition (Pseudomonas aeruginosa [8]): Active
inhibition (Pseudomonas aeruginosa [9]): Active
inhibition (Pseudomonas aeruginosa [10]): Active
inhibition (Pseudomonas aeruginosa [11]): Active
Activity (Pseudomonas aeruginosa [12]): 60%
Activity (Pseudomonas aeruginosa [13]): 60%
Activity (Pseudomonas aeruginosa [14]): 60%
Activity (Pseudomonas aeruginosa [15]): 60%
Activity (Pseudomonas aeruginosa [16]): 60%
inhibition (Pseudomonas aeruginosa [17]): Active
inhibition (Pseudomonas aeruginosa [18]): Active
Activity (Pseudomonas aeruginosa [19]): Active
inhibition (Pseudomonas aeruginosa [20]): Active
Activity (Pseudomonas aeruginosa [21]): Active
inhibition (Pseudomonas aeruginosa [22]): Active
Activity (Pseudomonas aeruginosa [23]): 60%
inhibition (Pseudomonas aeruginosa [24]): Active
inhibition (Pseudomonas aeruginosa [25]): Active
inhibition (Pseudomonas aeruginosa [26]): Active
Activity (Pseudomonas aeruginosa [27]): 60%
inhibition (Pseudomonas aeruginosa [28]): Active
Activity (Pseudomonas aeruginosa [29]): 60%
Activity (Pseudomonas aeruginosa [30]): Active
Activity (Pseudomonas aeruginosa [31]): 60%
inhibition (Pseudomonas aeruginosa [32]): Active
Activity (Pseudomonas aeruginosa [33]): 60%
Activity (Pseudomonas aeruginosa [34]): 60%
Activity (Pseudomonas aeruginosa [35]): 60%
